These results are taken from ChEMBL document CHEMBL1932969, “Acyl derivatives of boswellic acids as inhibitors of NF-κB and STATs” (Bioorg Med Chem Lett, 2012).

One assay concerns HT-29. Nature of the assay: Anticancer activity against human HT-29 cells assessed as growth inhibition at 50 uM after 48 hrs by SRB assay. Particulars: HT-29, 48 h, read-out: GI. Format: functional. Summed up: (§1)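 Cells exposed to test compounds at 50 µM for 48 h. Read-out is percent growth inhibition, with SEM given. 5-Fluorouracil and adriamycin serve as reference agents.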
A general note: The SRB assay estimates cell density from bound dye.

Assay [1] has as its system HL-60. Nature of the assay: Induction of apoptosis in p53-deficient human HL60 cells assessed as post-apoptotic cells at 50 uM after 6 hrs by FITC-conjugated annexinV/PI-based flow cytometric analysis (reference value: 1 %). Format: functional. In a few lines: (§2)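 HL-60 cells incubated with each analog at 50 µM for 6 h, stained with annexin V-FITC/propidium iodide and analysed by flow cytometry. Lower right quadrant is apoptotic, upper right post-apoptotic, upper left necrotic. Three experiments, with representative dot plots shown.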
On the technique in general: A flow cytometer gives signals particle by particle.

The test system of assay [2] is HL-60. Put plainly: Inhibition of STAT3beta protein expression in p53-deficient human HL60 cells at 20 to 50 uM after 6 hrs by Western blot analysis. Format: cell-based.
In the next assay the test system is PC-3. Nature of the assay: Anticancer activity against human PC3 cells assessed as growth inhibition at 50 uM after 48 hrs by SRB assay. Format: functional. Particulars: PC-3, 48 h, read-out: GI. Summed up:
as §1

The next assay has as its system DU-145. Nature of the assay: Anticancer activity against human DU145 cells assessed as growth inhibition at 50 uM after 48 hrs by SRB assay. In kind it is functional. Particulars: DU-145, 48 h, read-out: GI. In a few lines:
as §1

Assay [3] concerns the target T1, Signal transducer and activator of transcription 6 (Homo sapiens) (UniProt P42226).
T1 sequence (whole entry): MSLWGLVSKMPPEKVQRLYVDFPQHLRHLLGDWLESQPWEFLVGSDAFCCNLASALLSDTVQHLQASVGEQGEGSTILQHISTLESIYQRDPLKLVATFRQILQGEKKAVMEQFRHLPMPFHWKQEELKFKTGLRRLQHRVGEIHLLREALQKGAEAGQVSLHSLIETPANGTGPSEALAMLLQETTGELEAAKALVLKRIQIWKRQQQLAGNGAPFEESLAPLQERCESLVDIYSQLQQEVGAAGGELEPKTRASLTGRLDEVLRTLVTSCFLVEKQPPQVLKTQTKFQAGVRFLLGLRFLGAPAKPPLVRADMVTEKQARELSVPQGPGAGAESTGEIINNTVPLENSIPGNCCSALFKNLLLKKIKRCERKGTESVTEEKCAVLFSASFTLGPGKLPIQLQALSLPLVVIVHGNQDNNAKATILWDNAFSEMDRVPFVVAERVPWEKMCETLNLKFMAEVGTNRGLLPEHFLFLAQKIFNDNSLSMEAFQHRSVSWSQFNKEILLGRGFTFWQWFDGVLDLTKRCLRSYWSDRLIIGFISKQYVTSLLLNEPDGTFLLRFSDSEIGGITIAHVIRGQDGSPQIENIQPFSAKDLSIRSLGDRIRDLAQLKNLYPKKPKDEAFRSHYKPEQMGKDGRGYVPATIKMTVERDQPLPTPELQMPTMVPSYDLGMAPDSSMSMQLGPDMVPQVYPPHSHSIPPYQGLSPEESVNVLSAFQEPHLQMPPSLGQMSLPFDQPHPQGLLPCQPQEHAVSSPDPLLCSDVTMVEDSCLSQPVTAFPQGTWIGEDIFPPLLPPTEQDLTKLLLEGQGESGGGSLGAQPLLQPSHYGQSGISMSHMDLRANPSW
Nature of the assay: Inhibition of STAT6 Tyr641 phosphorylation in p53-deficient human HL60 cells at 20 to 50 uM after 6 hrs by Western blot analysis. In kind it is cell-based. Particulars: HL-60. In general terms: A western blot detects proteins with antibodies after separation by electrophoresis.

Assay [4] has as its target T2, Signal transducer and activator of transcription 5A (Homo sapiens) (UniProt P42229).
T2 sequence (whole entry): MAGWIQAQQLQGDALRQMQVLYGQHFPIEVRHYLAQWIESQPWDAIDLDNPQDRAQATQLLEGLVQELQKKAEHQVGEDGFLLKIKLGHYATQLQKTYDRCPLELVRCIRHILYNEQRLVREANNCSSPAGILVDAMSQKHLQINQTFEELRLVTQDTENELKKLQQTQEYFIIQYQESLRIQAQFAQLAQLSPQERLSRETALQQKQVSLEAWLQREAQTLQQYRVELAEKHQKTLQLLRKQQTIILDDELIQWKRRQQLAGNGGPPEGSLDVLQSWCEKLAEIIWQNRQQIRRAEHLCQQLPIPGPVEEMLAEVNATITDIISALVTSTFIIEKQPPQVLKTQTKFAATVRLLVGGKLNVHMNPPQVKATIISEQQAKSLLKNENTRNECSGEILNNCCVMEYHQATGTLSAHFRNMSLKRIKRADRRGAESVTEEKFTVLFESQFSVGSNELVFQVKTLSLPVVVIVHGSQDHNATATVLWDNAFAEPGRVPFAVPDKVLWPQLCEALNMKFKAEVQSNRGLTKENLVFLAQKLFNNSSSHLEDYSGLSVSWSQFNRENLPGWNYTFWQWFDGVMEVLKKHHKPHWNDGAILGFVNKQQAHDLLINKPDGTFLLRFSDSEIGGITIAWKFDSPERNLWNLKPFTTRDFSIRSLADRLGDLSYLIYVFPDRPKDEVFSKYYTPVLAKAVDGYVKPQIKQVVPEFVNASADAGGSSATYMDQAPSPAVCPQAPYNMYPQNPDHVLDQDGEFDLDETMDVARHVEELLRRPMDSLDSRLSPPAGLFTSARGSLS
Nature of the assay: Inhibition of STAT5 Tyr694/699 phosphorylation in p53-deficient human HL60 cells at 20 to 50 uM after 6 hrs by Western blot analysis. Particulars: HL-60. Format: cell-based.

In assay [5] the target is T1, Signal transducer and activator of transcription 6 (Homo sapiens). Nature of the assay: Inhibition of STAT6 protein expression in p53-deficient human HL60 cells at 20 to 50 uM after 6 hrs by Western blot analysis. In kind it is cell-based. Particulars: HL-60.
Assay [6] concerns HL-60. Nature of the assay: Induction of apoptosis in p53-deficient human HL60 cells at 50 uM after 6 hrs by FITC-conjugated annexinV/PI-based flow cytometric analysis. In kind it is functional. In a few lines: as §2
For assay [7], the system named is HL-60. Put plainly: Induction of autophagy in p53-deficient human HL60 cells at 50 uM after 6 hrs by acridine orange staining. Format: functional, cell-based. Summed up: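 Autophagy scored by flow cytometry of HL-60 cells stained with acridine orange after 6 h exposure.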
The subject of assay [8] is HL-60. Nature of the assay: Induction of necrosis in p53-deficient human HL60 cells at 50 uM after 6 hrs by FITC-conjugated annexinV/PI-based flow cytometric analysis. In kind it is functional, cell-based. In a few lines: as §2
In another assay the test system is COLO 205. Nature of the assay: Anticancer activity against human COLO205 cells assessed as growth inhibition at 50 uM after 48 hrs by SRB assay. Format: functional. Particulars: COLO 205, 48 h, read-out: GI. In a few lines: as §1
For assay [9], the system named is HL-60. Nature of the assay: Anticancer activity against human HL60 cells after 48 hrs by MTT assay. In kind it is functional, cell-based. Particulars: HL-60, 48 h. Summed up: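 Cell proliferation measured by MTT. Cells are incubated with each analog for 48 h at the indicated concentrations, then MTT reduction is read as an index of viability. OD of the untreated control is taken as 100% viability, and IC50 is derived from this.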

Assay [10] has as its target T2, Signal transducer and activator of transcription 5A (Homo sapiens). Nature of the assay: Inhibition of STAT5 protein expression in p53-deficient human HL60 cells at 20 to 50 uM after 6 hrs by Western blot analysis. Format: cell-based. Particulars: HL-60.

Each structure is given as a SMILES string. Activity calls are given as the source filed them. The rule behind the calls is not given here.

As for `CCCC(=O)O[C@@H]1CC[C@@]2(C)[C@@H](CC[C@]3(C)[C@@H]2C(=O)C=C2[C@@H]4[C@@H](C)[C@H](C)CC[C@]4(C)CC[C@]23C)[C@@]1(C)C(=O)O`, the inhibition of growth at 50 µM came out at 96% with HT-29, 96% in the assay on PC-3, 93% in the assay on DU-145 and 94% in the assay on COLO 205. The Activity with HL-60 [1] is recorded as 48%; with HL-60 [6], 80%. Also, the inhibition entry (with HL-60 [2]; in assay [3]; in [4]; in assay [5]; in assay [10]) was “Active” throughout. Besides, the outcome in the assay with HL-60 [7] and in the assay on HL-60 [8] was inactive. The IC50 – broadly, the concentration at which inhibition is half-maximal – in the assay on HL-60 [9] stood at 11 µM.
